Laboratory results: ChEMBL document CHEMBL4765325, “Discovery of dihydropyrrolidones as novel inhibitors against influenza A virus” (Eur J Med Chem, 2020)
Calls of active or inactive are those of the source. The rule behind the calls is not given here.

Assays:
Influenza A virus [1] = assay: Antiviral activity against Influenza A virus (A/Puerto Rico/8/34(H1N1)) infected in dog MDCK cells assessed as reduction in virus-induced cytopathogenicity incubated for 48 hrs by microscopic analysis; format: functional, organism-based; details: A/Puerto Rico/8/1934(H1N1)
Influenza A virus [2] = assay: Antiviral activity against Influenza A virus (A/Puerto Rico/8/34(H1N1)) infected in human A549 cells assessed as reduction in viral replication by measuring HA mRNA expression at 5 to 40 uM incubated for 24 hrs by qRT-PCR analysis; format: functional, organism-based; details: A/Puerto Rico/8/1934(H1N1), dose 5-40 µM
MDCK [3] = assay: Downregulation of NOX1 in dog MDCK cells infected with Influenza A virus (A/Puerto Rico/8/34(H1N1)) at 40 uM incubated for 24 hrs by qRT-PCR analysis; format: functional, cell-based; details: Canis lupus familiaris
Summary of the method: (§1)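 Virus-infected MDCK cells were treated with compound for 24 h. Expression of each gene was then measured by qRT-PCR using gene-specific primers, against an untreated control group.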

Influenza A virus [4] = assay: Antiviral activity against Influenza A virus (A/Puerto Rico/8/34(H1N1)) infected in dog MDCK cells assessed as reduction in viral replication by measuring NP expression at 40 uM measured upto 10 hrs by Western blot analysis; format: functional, organism-based; details: A/Puerto Rico/8/1934(H1N1), time hrs <=10
Summary of the method: (§2)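 Time-of-addition assay with PR8. After unabsorbed virus was removed, cells received compound during the intervals 0–2, 2–5, 5–8, 8–10 or 0–10 h, covering one replication cycle. At 10 h p.i., viral NP protein was read by western blot and viral mRNA by qRT-PCR. Three independent experiments, mean SD.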

Influenza A virus [5] = assay: Antiviral activity against Influenza A virus (A/Puerto Rico/8/34(H1N1)) infected in dog MDCK cells assessed as reduction in viral replication at 40 uM measured upto 10 hrs; format: functional, organism-based; details: A/Puerto Rico/8/1934(H1N1), time hrs <=10; summary of the method: as §2
[6] = Cytotoxicity against human A549 cells assessed as reduction in cell viability incubated for 48 hrs by MTT assay; format: cell-based
Summary of the method: (§3)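 MDCK or A549 cells were seeded at 2 × 10⁴ per well and incubated overnight at 37 °C, 5% CO₂. Compound (1.56 to 400) was added for 48 h, followed by MTT for 4 h at 37 °C and DMSO to dissolve the formazan. Absorbance was read at 570 nm and CC₅₀ calculated.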

H3N2 subtype = assay: Antiviral activity against Influenza A virus (A/Aichi/2/1968(H3N2)) infected in dog MDCK cells assessed as reduction in virus-induced cytopathogenicity incubated for 48 hrs by microscopic analysis; format: functional, cell-based
[7] = Selectivity index, ratio of CC50 for dog MDCK cells to IC50 for antiviral activity against Influenza A virus (A/Fort Monmouth/1/1947(H1N1)); format: toxicity; details: read-out: Ratio CC50/IC50
Summary of the method: (§4)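 SI = CC50/IC50, both from MTT read-outs in MDCK cells in triplicate. Cytotoxicity: 2 × 10⁴ cells/well, overnight at 37 °C with 5% CO2, then compound at 1.56–400 µM for 48 h, MTT 4 h, DMSO, A570. Antiviral: cells infected 1 h, washed, then cultured 48 h in DMEM with TPCK and two-fold serial compound dilutions.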

Influenza A virus [8] = assay: Antiviral activity against Influenza A virus (A/Fort Monmouth/1/1947(H1N1)) infected in dog MDCK cells assessed as reduction in virus-induced cytopathogenicity incubated for 48 hrs by microscopic analysis; format: functional, organism-based
Influenza A virus [9] = assay: Antiviral activity against Influenza A virus (A/Puerto Rico/8/34(H1N1)) infected in dog MDCK cells assessed as reduction in viral replication by measuring NP level incubated for 24 hrs by Western blot analysis; format: functional, organism-based; details: A/Puerto Rico/8/1934(H1N1), dose 5-40 µM
Summary of the method: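 Two-fold serial compound dilutions were added to PR8-infected MDCK cells after virus adsorption, and cells were harvested at 24 h p.i. Equal lysate protein was run on 10% SDS-PAGE and transferred to PVDF. Blots were probed with anti-NP (1:2000) and β-actin as loading control, then an HRP secondary, with chemiluminescent detection.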

MDCK [10] = assay: Upregulation of IFN-beta in dog MDCK cells infected with Influenza A virus (A/Puerto Rico/8/34(H1N1)) at 40 uM incubated for 24 hrs by qRT-PCR analysis; format: functional, cell-based; details: Canis lupus familiaris; summary of the method: as §1
[11] = Selectivity index, ratio of CC50 for dog MDCK cells to IC50 for antiviral activity against Influenza A virus (A/Aichi/2/1968(H3N2)); format: toxicity; details: read-out: Ratio CC50/IC50; summary of the method: as §4
Influenza A virus [12] = assay: Antiviral activity against Influenza A virus (A/Puerto Rico/8/34(H1N1)) infected in dog MDCK cells assessed as reduction in viral replication by measuring HA mRNA expression measured upto 72 hrs by qRT-PCR analysis; format: functional, organism-based; details: A/Puerto Rico/8/1934(H1N1), time hrs <=72
Summary of the method: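 Viral HA mRNA was measured by qRT-PCR in IAV-infected MDCK cells treated with serially diluted compound, at 24, 48 and 72 h p.i. Ribavirin served as positive control; data are mean SD.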

Influenza A virus [13] = assay: Antiviral activity against Influenza A virus (A/Puerto Rico/8/34(H1N1)) infected in dog MDCK cells assessed as reduction in plaque formation incubated for 48 hrs by crystal violet staining based assay; format: functional, organism-based; details: A/Puerto Rico/8/1934(H1N1), dose 5-40 µM
Summary of the method: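 Plaque reduction assay in PR8-infected MDCK cells across a range of compound doses. Cells were fixed with 4% paraformaldehyde and stained with crystal violet. Inhibition was scored by counting plaques.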

[14] = Selectivity index, ratio of CC50 for dog MDCK cells to IC50 for antiviral activity against Influenza A virus (A/Puerto Rico/8/34(H1N1)); format: toxicity; details: read-out: Ratio CC50/IC50; summary of the method: as §4
Influenza A virus [15] = assay: Antiviral activity against Influenza A virus (A/Puerto Rico/8/34(H1N1)) infected in dog MDCK cells assessed as reduction in viral replication by measuring NP level incubated for 24 hrs by immunofluorescence staining based Ti-Eclipse inverted fluorescence microscopic analysis; format: functional, organism-based; details: A/Puerto Rico/8/1934(H1N1), dose 5-40 µM
Summary of the method: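 MDCK cells were infected with PR8 at 100TCID₅₀ and treated with varied compound concentrations. At 24 h p.i. they were washed with cold PBS, fixed in 4% paraformaldehyde for 10 min and blocked in 3% BSA for 1 h at room temperature. Staining used anti-NP (1:250) overnight at 4 °C, then a FITC secondary for 1 h, with DAPI nuclear counterstain; cells were imaged by fluorescence microscopy.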

[16] = Selectivity index, ratio of CC50 for dog MDCK cells to IC50 for antiviral activity against Influenza A virus 690 (H3); format: toxicity; details: read-out: Ratio CC50/IC50; summary of the method: as §4
[17] = Cytotoxicity against dog MDCK cells assessed as reduction in cell viability incubated for 48 hrs by MTT assay; format: cell-based, Canis lupus familiaris; summary of the method: as §3
Influenza A virus [18] = assay: Antiviral activity against Influenza A virus 690 (H3) infected in dog MDCK cells assessed as reduction in virus-induced cytopathogenicity incubated for 48 hrs by microscopic analysis; format: functional, organism-based
Influenza A virus [19] = assay: Antiviral activity against Influenza A virus (A/Puerto Rico/8/34(H1N1)) infected in human A549 cells assessed as reduction in viral replication by measuring NP expression at 40 uM measured upto 10 hrs by qRT-PCR analysis; format: functional, organism-based; details: A/Puerto Rico/8/1934(H1N1), time hrs <=10; summary of the method: as §2
MDCK [20] = assay: Upregulation of MxA in dog MDCK cells infected with Influenza A virus (A/Puerto Rico/8/34(H1N1)) at 40 uM incubated for 24 hrs by qRT-PCR analysis; format: functional, cell-based; details: Canis lupus familiaris; summary of the method: as §1

| Compound | IC50 (Influenza A virus [1]) | further results |
| --- | --- | --- |
| CCOC(=O)C1=C(Nc2ccc(C(F)(F)F)cc2)C(=O)N(c2ccc(C(F)(F)F)cc2)C1c1ccc(C(F)(F)F)cc1 (stereo not given) | 67.2 µM |  |
| CCOC(=O)C1=C(Nc2ccc(C(F)(F)F)cc2)C(=O)N(c2ccc(C(F)(F)F)cc2)C1c1ccc(C)cc1 (stereo not given) | 68.5 µM |  |
| CCOC(=O)C1=C(Nc2ccc(C(F)(F)F)cc2)C(=O)N(c2ccc(C(F)(F)F)cc2)C1c1cccc2ccccc12 (stereo not given) | 11.8 µM |  |
| CCOC(=O)C1=C(Nc2ccc(C(F)(F)F)cc2)C(=O)N(c2ccc(C(F)(F)F)cc2)C1c1cccc([N+](=O)[O-])c1 (stereo not given) | > 400 µM |  |
| CCOC(=O)C1=C(Nc2cccc(Cl)c2)C(=O)N(c2cccc(Cl)c2)C1c1ccccc1 (stereo not given) | 6.91 µM |  |
| CCOC(=O)C1=C(Nc2ccc(C(F)(F)F)cc2)C(=O)N(c2ccc(C(F)(F)F)cc2)C1c1ccc(OC(F)(F)F)cc1 (stereo not given) | 128 µM |  |
| CCOC(=O)C1=C(Nc2ccc(C(C)C)cc2)C(=O)N(c2ccc(C(C)C)cc2)C1c1ccccc1 (stereo not given) | > 400 µM |  |
| CCOC(=O)C1=C(Nc2ccc(C(F)(F)F)cc2)C(=O)N(c2ccc(C(F)(F)F)cc2)C1c1cccc(OC)c1 (stereo not given) | 9.23 µM |  |
| COC(=O)C1=C(Nc2ccc(C(F)(F)F)cc2)C(=O)N(c2ccc(C(F)(F)F)cc2)C1c1ccccc1 (stereo not given) | 11.9 µM |  |
| CCOC(=O)C1=C(Nc2ccc(C(F)(F)F)cc2)C(=O)N(c2ccc(C(F)(F)F)cc2)C1c1ccc([N+](=O)[O-])cc1 (stereo not given) | > 400 µM |  |
| CCOC(=O)C1=C(Nc2ccc(C(F)(F)F)cc2)C(=O)N(c2ccc(C(F)(F)F)cc2)C1c1ccccc1 (stereo not given) | 3.11 µM | Activity (Influenza A virus [2]): Active; Activity (MDCK [3]): Active; Activity (Influenza A virus [4]): Active; Activity (Influenza A virus [5]): Active; CC50 at 48 h [6]: > 400 µM; IC50 (H3N2 subtype): 5.26 µM; selectivity ratio [7]: > 112; IC50 (Influenza A virus [8]): 3.58 µM; Activity (Influenza A virus [9]): Dose-dependent effect; Activity (MDCK [10]): Active; selectivity ratio [11]: > 76; Activity (Influenza A virus [12]): Active; Activity (Influenza A virus [13]): Dose-dependent effect; selectivity ratio [14]: > 129; Activity (Influenza A virus [15]): Dose-dependent effect; selectivity ratio [16]: > 56.1; CC50 at 48 h [17]: > 400 µM; IC50 (Influenza A virus [18]): 7.13 µM; Activity (Influenza A virus [19]): Active; Activity (MDCK [20]): Active |
| COC(=O)C1=C(Nc2cccc(C(F)(F)F)c2)C(=O)N(c2cccc(C(F)(F)F)c2)C1c1ccccc1 (stereo not given) | 16.1 µM |  |
| CCOC(=O)C1=C(Nc2ccc(C(F)(F)F)cc2)C(=O)N(c2ccc(C(F)(F)F)cc2)C1c1ccc(F)cc1 (stereo not given) | 7.63 µM |  |
| CCOC(=O)C1=C(Nc2ccc(C)cc2)C(=O)N(c2ccc(C)cc2)C1c1ccccc1 (stereo not given) | 19 µM |  |
| CCOC(=O)C1=C(Nc2ccc(C(F)(F)F)cc2)C(=O)N(c2ccc(C(F)(F)F)cc2)C1c1cccc(C(F)(F)F)c1 (stereo not given) | 11.8 µM |  |
| CCOC(=O)C1=C(Nc2ccc(Br)cc2)C(=O)N(c2ccc(Br)cc2)C1c1ccccc1 (stereo not given) | > 400 µM |  |
| CCOC(=O)C1=C(NC2CCCCC2)C(=O)N(C2CCCCC2)C1c1ccccc1 (stereo not given) | > 400 µM |  |
| CCOC(=O)C1=C(Nc2cccc(C(F)(F)F)c2)C(=O)N(c2cccc(C(F)(F)F)c2)C1c1ccccc1 (stereo not given) | 30.9 µM |  |
| NC(=O)c1ncn([C@@H]2O[C@H](CO)[C@@H](O)[C@H]2O)n1 [RIBAVIRIN] | 2.84 µM |  |
| CCOC(=O)C1=C(Nc2ccc(C(C)(C)C)cc2)C(=O)N(c2ccc(C(C)(C)C)cc2)C1c1ccccc1 (stereo not given) | > 400 µM |  |
| CCOC(=O)C1=C(Nc2ccc(C(F)(F)F)cc2)C(=O)N(c2ccc(C(F)(F)F)cc2)C1c1ccc(Br)s1 (stereo not given) | > 400 µM |  |
| CCOC(=O)C1=C(Nc2ccc(C(F)(F)F)cc2)C(=O)N(c2ccc(C(F)(F)F)cc2)C1c1ccc(Cl)cc1 (stereo not given) | > 400 µM |  |
| CCOC(=O)C1=C(Nc2ccccc2)C(=O)N(c2ccccc2)C1c1ccccc1 (stereo not given) | > 400 µM |  |
| CCOC(=O)C1=C(Nc2ccc(Cl)cc2)C(=O)N(c2ccc(Cl)cc2)C1c1ccccc1 (stereo not given) | > 400 µM |  |
| CCOC(=O)C1=C(Nc2ccc(OC)cc2)C(=O)N(c2ccc(OC)cc2)C1c1ccccc1 (stereo not given) | > 400 µM |  |
| CCOC(=O)C1=C(Nc2ccc(C(F)(F)F)cc2)C(=O)N(c2ccc(C(F)(F)F)cc2)C1c1ccc(C#N)cc1 (stereo not given) | > 400 µM |  |
| CCOC(=O)C1=C(Nc2ccc(C(F)(F)F)cc2)C(=O)N(c2ccc(C(F)(F)F)cc2)C1 | 222 µM |  |
| CCOC(=O)C1=C(Nc2ccc(C(F)(F)F)cc2)C(=O)N(c2ccc(C(F)(F)F)cc2)C1c1ccc(C(C)(C)C)cc1 (stereo not given) | > 400 µM |  |
| CCOC(=O)C1=C(Nc2ccc(Oc3ccccc3)cc2)C(=O)N(c2ccc(Oc3ccccc3)cc2)C1c1ccccc1 (stereo not given) | > 400 µM |  |
| CCOC(=O)C1=C(Nc2ccc(C(F)(F)F)cc2)C(=O)N(c2ccc(C(F)(F)F)cc2)C1c1ccc(Br)cc1 (stereo not given) | > 400 µM |  |
